# Reference: ChEMBL document CHEMBL5058577, “EUbOPEN Chemogenomics Library 2 (Multiplex)” (2022)
# Tested on: U2OS
# Assay: Multiplex assay against U2OS
# Assay type: toxicity, cell-based
# Conditions: human
# Summary of the method: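 With compound added, live cells were imaged on a CQ1 microscope at 37°C and 5% CO2; staining with Hoechst33342, BioTracker Green Microtubule Cytoskeleton Dye, MitoTracker Red and Annexin V Alexa Fluor 680 had been done at seeding. The CellPathfinder machine-learning gating scheme split cells into Hoechst high-intensity objects or normal cells, normal cells into healthy, pyknosed or fragmented nuclei, and pyknosed cells into mitotic or apoptotic. The tubulin, mitochondrial-mass and membrane-permeability phenotypes are per cents of healthy-nucleus cells.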
# [1] = 12 h, 1 µM, compound concentration 1 uM, replicate 1
# [2] = 12 h, 1 µM, compound concentration 1 uM, replicate 2
# [3] = 12 h, 10 µM, compound concentration 10 uM, replicate 1
# [4] = 12 h, 10 µM, compound concentration 10 uM, replicate 2
# [5] = 24 h, 1 µM, compound concentration 1 uM, replicate 1
# [6] = 24 h, 1 µM, compound concentration 1 uM, replicate 2
# [7] = 24 h, 10 µM, compound concentration 10 uM, replicate 1
# [8] = 24 h, 10 µM, compound concentration 10 uM, replicate 2
# [9] = 48 h, 1 µM, compound concentration 1 uM, replicate 1
# [10] = 48 h, 1 µM, compound concentration 1 uM, replicate 2
# [11] = 48 h, 10 µM, compound concentration 10 uM, replicate 1
# [12] = 48 h, 10 µM, compound concentration 10 uM, replicate 2
compound,measurement,setting,value
Cc1ccccc1C(=O)Nc1ccc(C(=O)N2CCCC(N(C)C)c3ccccc32)cc1.Cl (centres undefined),Population Apoptotic (%),[1],91%
same,Population Fragmented Nuclei (%),[1],20%
same,Population Healthy Nuclei (%),[1],70%
same,Population Hoechst High Intensity Objects (%),[1],1%
same,Population Membrane Permeable-Phenotype (%),[1],5%
same,Population Mitochondria Different-Phenotype (%),[1],3%
same,Population Mitotic Cells (%),[1],8%
same,Population Normal (%),[1],98%
same,Population Pyknosed Nuclei (%),[1],8%
same,Population Tubulin-Different-Phenotype (%),[1],4%
same,Total Cell Count,[1],282
same,Population Apoptotic (%),[2],77%
same,Population Fragmented Nuclei (%),[2],14%
same,Population Healthy Nuclei (%),[2],79%
same,Population Membrane Permeable-Phenotype (%),[2],4%
same,Population Mitochondria Different-Phenotype (%),[2],5%
same,Population Mitotic Cells (%),[2],22%
same,Population Pyknosed Nuclei (%),[2],5%
same,Population Tubulin-Different-Phenotype (%),[2],1%
same,Total Cell Count,[2],157
same,Population Apoptotic (%),[3],59%
same,Population Fragmented Nuclei (%),[3],18%
same,Population Healthy Nuclei (%),[3],55%
same,Population Hoechst High Intensity Objects (%),[3],4%
same,Population Membrane Permeable-Phenotype (%),[3],14%
same,Population Mitochondria Different-Phenotype (%),[3],11%
same,Population Mitotic Cells (%),[3],40%
same,Population Normal (%),[3],95%
same,Population Pyknosed Nuclei (%),[3],25%
same,Population Tubulin-Different-Phenotype (%),[3],8%
same,Total Cell Count,[3],213
same,Population Apoptotic (%),[4],56%
same,Population Healthy Nuclei (%),[4],62%
same,Population Hoechst High Intensity Objects (%),[4],1%
same,Population Membrane Permeable-Phenotype (%),[4],15%
same,Population Mitochondria Different-Phenotype (%),[4],25%
same,Population Mitotic Cells (%),[4],43%
same,Population Normal (%),[4],98%
same,Population Pyknosed Nuclei (%),[4],19%
same,Population Tubulin-Different-Phenotype (%),[4],15%
same,Total Cell Count,[4],83
same,Population Apoptotic (%),[5],88%
same,Population Fragmented Nuclei (%),[5],18%
same,Population Healthy Nuclei (%),[5],70%
same,Population Hoechst High Intensity Objects (%),[5],0%
same,Population Membrane Permeable-Phenotype (%),[5],6%
same,Population Mitochondria Different-Phenotype (%),[5],3%
same,Population Mitotic Cells (%),[5],11%
same,Population Normal (%),[5],99%
same,Population Pyknosed Nuclei (%),[5],10%
same,Population Tubulin-Different-Phenotype (%),[5],4%
same,Total Cell Count,[5],333
same,Population Apoptotic (%),[6],66%
same,Population Fragmented Nuclei (%),[6],13%
same,Population Healthy Nuclei (%),[6],77%
same,Population Hoechst High Intensity Objects (%),[6],1%
same,Population Membrane Permeable-Phenotype (%),[6],5%
same,Population Mitochondria Different-Phenotype (%),[6],4%
same,Population Mitotic Cells (%),[6],33%
same,Population Normal (%),[6],98%
same,Population Pyknosed Nuclei (%),[6],9%
same,Population Tubulin-Different-Phenotype (%),[6],3%
same,Total Cell Count,[6],192
same,Population Apoptotic (%),[7],71%
same,Population Fragmented Nuclei (%),[7],16%
same,Population Healthy Nuclei (%),[7],51%
same,Population Hoechst High Intensity Objects (%),[7],4%
same,Population Membrane Permeable-Phenotype (%),[7],16%
same,Population Mitochondria Different-Phenotype (%),[7],14%
same,Population Mitotic Cells (%),[7],28%
same,Population Normal (%),[7],95%
same,Population Pyknosed Nuclei (%),[7],31%
same,Population Tubulin-Different-Phenotype (%),[7],6%
same,Total Cell Count,[7],211
same,Population Apoptotic (%),[8],46%
same,Population Fragmented Nuclei (%),[8],27%
same,Population Healthy Nuclei (%),[8],53%
same,Population Hoechst High Intensity Objects (%),[8],5%
same,Population Membrane Permeable-Phenotype (%),[8],18%
same,Population Mitochondria Different-Phenotype (%),[8],18%
same,Population Mitotic Cells (%),[8],53%
same,Population Normal (%),[8],94%
same,Population Pyknosed Nuclei (%),[8],18%
same,Population Tubulin-Different-Phenotype (%),[8],18%
same,Total Cell Count,[8],73
same,Population Apoptotic (%),[9],85%
same,Population Fragmented Nuclei (%),[9],14%
same,Population Healthy Nuclei (%),[9],71%
same,Population Hoechst High Intensity Objects (%),[9],1%
same,Population Membrane Permeable-Phenotype (%),[9],5%
same,Population Mitochondria Different-Phenotype (%),[9],3%
same,Population Mitotic Cells (%),[9],14%
same,Population Normal (%),[9],98%
same,Population Pyknosed Nuclei (%),[9],13%
same,Population Tubulin-Different-Phenotype (%),[9],3%
same,Total Cell Count,[9],414
same,Population Apoptotic (%),[10],83%
same,Population Fragmented Nuclei (%),[10],15%
same,Population Healthy Nuclei (%),[10],72%
same,Population Membrane Permeable-Phenotype (%),[10],7%
same,Population Mitochondria Different-Phenotype (%),[10],5%
same,Population Mitotic Cells (%),[10],16%
same,Population Pyknosed Nuclei (%),[10],12%
same,Population Tubulin-Different-Phenotype (%),[10],4%
same,Total Cell Count,[10],248
same,Population Apoptotic (%),[11],71%
same,Population Fragmented Nuclei (%),[11],28%
same,Population Healthy Nuclei (%),[11],43%
same,Population Hoechst High Intensity Objects (%),[11],8%
same,Population Membrane Permeable-Phenotype (%),[11],17%
same,Population Mitochondria Different-Phenotype (%),[11],8%
same,Population Mitotic Cells (%),[11],28%
same,Population Normal (%),[11],91%
same,Population Pyknosed Nuclei (%),[11],28%
same,Population Tubulin-Different-Phenotype (%),[11],7%
same,Total Cell Count,[11],206
same,Population Apoptotic (%),[12],84%
same,Population Healthy Nuclei (%),[12],42%
same,Population Membrane Permeable-Phenotype (%),[12],11%
same,Population Mitochondria Different-Phenotype (%),[12],30%
same,Population Mitotic Cells (%),[12],16%
same,Population Pyknosed Nuclei (%),[12],29%
same,Population Tubulin-Different-Phenotype (%),[12],13%
same,Total Cell Count,[12],93
